From ChEMBL document CHEMBL2424622, “Development of amino-pyrimidine inhibitors of c-Jun N-terminal kinase (JNK): kinase profiling guided optimization of a 1,2,3-benzotriazole lead” (Bioorg Med Chem Lett, 2013)

Assays:
[1] = target: Serine/threonine-protein kinase 38-like (Homo sapiens) (UniProt Q9Y2H1); assay: Competitive binding affinity to NDR2 (unknown origin) at 10 uM in presence of ATP relative to control
How it was run: (§1)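 In vitro ATP-site competition binding assay across a diverse panel of 128 kinases, with compound tested at a single concentration. Kinase selectivity scores (S15) were calculated from the panel profiles.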

[2] = system: Phosphatidylinositol 4,5-bisphosphate 3-kinase catalytic subunit alpha isoform (Homo sapiens), P42336 [E545K]; assay: Competitive binding affinity to PIK3CA E545K mutant (unknown origin) at 10 uM in presence of ATP relative to control
Chain of Phosphatidylinositol 4,5-bisphosphate 3-kinase catalytic subunit alpha isoform (Homo sapiens), P42336 [E545K] (P42336 whole entry E545K, canonical isoform): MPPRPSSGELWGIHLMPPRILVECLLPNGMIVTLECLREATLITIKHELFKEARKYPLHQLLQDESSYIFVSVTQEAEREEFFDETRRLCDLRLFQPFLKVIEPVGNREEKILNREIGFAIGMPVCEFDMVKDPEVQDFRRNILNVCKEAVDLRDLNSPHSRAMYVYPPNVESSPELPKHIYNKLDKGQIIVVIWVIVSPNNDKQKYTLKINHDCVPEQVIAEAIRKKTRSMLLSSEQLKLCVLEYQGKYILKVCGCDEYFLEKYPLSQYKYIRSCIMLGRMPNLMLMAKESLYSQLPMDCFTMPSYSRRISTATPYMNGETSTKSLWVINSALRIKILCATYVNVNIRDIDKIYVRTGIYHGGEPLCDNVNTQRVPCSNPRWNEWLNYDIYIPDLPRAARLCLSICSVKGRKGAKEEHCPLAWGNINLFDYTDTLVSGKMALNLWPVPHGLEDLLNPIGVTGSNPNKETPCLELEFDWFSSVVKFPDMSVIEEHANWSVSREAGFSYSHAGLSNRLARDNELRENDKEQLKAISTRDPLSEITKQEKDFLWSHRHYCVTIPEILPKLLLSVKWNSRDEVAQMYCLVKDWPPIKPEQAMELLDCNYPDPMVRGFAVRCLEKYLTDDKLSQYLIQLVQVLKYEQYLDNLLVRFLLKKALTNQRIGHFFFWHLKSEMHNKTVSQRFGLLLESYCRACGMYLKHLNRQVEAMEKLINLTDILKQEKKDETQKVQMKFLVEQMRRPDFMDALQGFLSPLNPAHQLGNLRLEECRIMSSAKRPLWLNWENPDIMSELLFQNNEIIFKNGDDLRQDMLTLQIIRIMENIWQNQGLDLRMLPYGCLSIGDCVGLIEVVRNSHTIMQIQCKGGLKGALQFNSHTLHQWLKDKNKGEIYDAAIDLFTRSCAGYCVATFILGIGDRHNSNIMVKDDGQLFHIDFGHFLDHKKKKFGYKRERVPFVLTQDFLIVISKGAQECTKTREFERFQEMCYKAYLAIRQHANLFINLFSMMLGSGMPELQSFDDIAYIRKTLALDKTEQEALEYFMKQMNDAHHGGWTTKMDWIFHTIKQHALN

[3] = target: T1, Serine/threonine-protein kinase 4 (Homo sapiens) (UniProt Q13043); assay: Competitive binding affinity to MST1 (unknown origin) at 10 uM in presence of ATP relative to control
T1 sequence (whole entry): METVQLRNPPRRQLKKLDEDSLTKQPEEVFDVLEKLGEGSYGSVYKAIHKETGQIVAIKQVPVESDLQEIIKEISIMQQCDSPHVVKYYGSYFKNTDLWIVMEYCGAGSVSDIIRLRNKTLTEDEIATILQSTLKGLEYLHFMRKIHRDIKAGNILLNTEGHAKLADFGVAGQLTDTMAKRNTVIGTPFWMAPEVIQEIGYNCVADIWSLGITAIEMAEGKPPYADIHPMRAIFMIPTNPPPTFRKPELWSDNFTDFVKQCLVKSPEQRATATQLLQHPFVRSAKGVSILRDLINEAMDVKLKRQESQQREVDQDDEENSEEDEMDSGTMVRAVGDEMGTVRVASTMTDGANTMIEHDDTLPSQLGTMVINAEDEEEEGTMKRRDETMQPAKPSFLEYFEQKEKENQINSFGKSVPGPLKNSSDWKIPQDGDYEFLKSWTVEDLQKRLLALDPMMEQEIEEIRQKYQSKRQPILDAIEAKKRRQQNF

[4] = target: T2, Mitogen-activated protein kinase kinase kinase 5 (Homo sapiens) (UniProt Q99683); assay: Competitive binding affinity to MAP3K5 (unknown origin) at 10 uM in presence of ATP relative to control
T2 sequence (whole entry): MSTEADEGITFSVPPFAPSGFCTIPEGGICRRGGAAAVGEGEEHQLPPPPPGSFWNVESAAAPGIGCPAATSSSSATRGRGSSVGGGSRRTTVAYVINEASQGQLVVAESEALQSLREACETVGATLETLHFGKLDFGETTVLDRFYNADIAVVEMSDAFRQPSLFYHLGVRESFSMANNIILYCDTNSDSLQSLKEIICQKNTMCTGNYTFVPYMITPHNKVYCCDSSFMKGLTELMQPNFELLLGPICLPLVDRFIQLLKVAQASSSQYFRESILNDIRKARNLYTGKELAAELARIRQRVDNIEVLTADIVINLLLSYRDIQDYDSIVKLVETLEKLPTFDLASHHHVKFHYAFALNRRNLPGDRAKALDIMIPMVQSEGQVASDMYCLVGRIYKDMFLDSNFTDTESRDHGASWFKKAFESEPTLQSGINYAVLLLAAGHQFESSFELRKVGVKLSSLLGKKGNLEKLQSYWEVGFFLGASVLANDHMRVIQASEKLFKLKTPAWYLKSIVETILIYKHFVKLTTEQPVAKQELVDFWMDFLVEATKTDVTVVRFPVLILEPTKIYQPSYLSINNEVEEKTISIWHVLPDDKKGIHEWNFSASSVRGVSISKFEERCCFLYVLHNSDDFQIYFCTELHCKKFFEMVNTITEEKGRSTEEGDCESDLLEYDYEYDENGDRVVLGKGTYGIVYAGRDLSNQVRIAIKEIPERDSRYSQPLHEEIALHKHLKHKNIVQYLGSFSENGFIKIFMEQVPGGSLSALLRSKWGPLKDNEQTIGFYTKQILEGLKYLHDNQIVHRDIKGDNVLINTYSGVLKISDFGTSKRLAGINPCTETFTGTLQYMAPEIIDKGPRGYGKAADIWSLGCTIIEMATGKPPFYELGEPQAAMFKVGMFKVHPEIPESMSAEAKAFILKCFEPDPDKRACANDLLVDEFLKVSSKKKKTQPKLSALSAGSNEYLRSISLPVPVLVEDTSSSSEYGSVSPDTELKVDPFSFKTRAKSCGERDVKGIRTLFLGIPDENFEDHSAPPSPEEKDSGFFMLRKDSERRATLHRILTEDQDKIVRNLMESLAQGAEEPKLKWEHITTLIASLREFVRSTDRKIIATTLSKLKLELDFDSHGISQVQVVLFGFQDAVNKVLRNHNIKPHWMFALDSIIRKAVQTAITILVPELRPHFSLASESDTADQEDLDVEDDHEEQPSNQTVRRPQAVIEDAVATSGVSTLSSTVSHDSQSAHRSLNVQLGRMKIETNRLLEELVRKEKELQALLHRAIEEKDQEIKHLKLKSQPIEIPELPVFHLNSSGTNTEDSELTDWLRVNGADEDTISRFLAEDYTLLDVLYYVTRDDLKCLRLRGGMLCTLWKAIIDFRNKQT

[5] = target: T3, Muscle, skeletal receptor tyrosine-protein kinase (Homo sapiens) (UniProt O15146); assay: Competitive binding affinity to MUSK (unknown origin) at 10 uM in presence of ATP relative to control; how it was run: as §1
T3 sequence (whole entry): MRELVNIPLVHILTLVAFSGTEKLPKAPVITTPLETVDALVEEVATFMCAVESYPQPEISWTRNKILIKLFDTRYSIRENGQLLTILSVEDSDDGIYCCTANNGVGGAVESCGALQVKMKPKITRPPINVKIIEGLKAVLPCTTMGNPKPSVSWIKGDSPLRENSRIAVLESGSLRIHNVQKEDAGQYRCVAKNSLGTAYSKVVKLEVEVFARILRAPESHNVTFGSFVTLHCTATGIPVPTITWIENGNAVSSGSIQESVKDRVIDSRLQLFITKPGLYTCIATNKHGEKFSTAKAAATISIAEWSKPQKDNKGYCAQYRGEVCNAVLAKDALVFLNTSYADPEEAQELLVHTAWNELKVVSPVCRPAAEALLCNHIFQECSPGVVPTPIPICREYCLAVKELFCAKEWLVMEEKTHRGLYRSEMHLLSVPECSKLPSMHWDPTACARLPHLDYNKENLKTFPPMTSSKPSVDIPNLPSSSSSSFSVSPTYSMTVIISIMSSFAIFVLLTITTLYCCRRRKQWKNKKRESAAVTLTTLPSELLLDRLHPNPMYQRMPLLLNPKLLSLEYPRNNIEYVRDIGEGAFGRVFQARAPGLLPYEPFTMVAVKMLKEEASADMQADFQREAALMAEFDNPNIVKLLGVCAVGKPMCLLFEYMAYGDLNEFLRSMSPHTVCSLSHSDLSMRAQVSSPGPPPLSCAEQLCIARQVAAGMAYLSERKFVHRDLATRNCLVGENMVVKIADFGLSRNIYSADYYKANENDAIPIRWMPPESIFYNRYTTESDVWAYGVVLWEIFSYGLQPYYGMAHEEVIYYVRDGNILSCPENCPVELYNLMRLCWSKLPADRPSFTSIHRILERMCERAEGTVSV

Chain of Serine/threonine-protein kinase 38-like (Homo sapiens) (Q9Y2H1 2-464 limits assumed): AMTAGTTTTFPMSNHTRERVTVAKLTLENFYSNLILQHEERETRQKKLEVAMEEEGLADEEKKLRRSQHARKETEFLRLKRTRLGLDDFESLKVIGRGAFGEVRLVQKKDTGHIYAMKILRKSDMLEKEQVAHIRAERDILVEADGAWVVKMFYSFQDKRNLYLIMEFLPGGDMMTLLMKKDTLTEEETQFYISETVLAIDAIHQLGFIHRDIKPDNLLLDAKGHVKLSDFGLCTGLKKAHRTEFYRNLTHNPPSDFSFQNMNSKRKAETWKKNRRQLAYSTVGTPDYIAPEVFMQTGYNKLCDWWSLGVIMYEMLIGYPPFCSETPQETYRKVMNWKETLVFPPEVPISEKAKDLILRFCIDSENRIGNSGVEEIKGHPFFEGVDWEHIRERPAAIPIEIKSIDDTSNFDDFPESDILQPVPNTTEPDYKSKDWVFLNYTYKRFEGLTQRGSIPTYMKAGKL

inhibition [1] [%] | inhibition [2] [%] | inhibition [3] [%] | inhibition [4] [%] | inhibition [5] [%] | Compound
< 50 | 82 | < 50 | < 50 | < 50 | O[C@H]1CC[C@H](Nc2nccc(-n3ncc4ccccc43)n2)CC1
< 50 | < 50 | < 50 | < 50 | < 50 | O[C@H]1CC[C@H](Nc2nccc(-n3ccc4ccccc43)n2)CC1
72 |  |  |  | < 50 | O[C@H]1CC[C@H](Nc2nccc(-c3n[nH]c4ccccc34)n2)CC1
< 50 | 88 | < 50 | < 50 | < 50 | O[C@H]1CC[C@H](Nc2nccc(-n3nnc4ccccc43)n2)CC1
